Measurements published in ChEMBL document CHEMBL1153716, “Constrained peptidomimetics reveal detailed geometric requirements of covalent prolyl oligopeptidase inhibitors” (J Med Chem, 2009).
Active and inactive are the calls of the source. The rule behind the calls is not given here.

Columns and labels:
[1] = biological target: T1, Prolyl endopeptidase (Homo sapiens) (UniProt P48147); test: Inhibition of prolyl oligopeptidase in human astrocyte derived cell extracts assessed as blockade of Z-Gly-Pro-AMC substrate hydrolysis at 100 uM by fluorimetric assay
T1 sequence (whole entry): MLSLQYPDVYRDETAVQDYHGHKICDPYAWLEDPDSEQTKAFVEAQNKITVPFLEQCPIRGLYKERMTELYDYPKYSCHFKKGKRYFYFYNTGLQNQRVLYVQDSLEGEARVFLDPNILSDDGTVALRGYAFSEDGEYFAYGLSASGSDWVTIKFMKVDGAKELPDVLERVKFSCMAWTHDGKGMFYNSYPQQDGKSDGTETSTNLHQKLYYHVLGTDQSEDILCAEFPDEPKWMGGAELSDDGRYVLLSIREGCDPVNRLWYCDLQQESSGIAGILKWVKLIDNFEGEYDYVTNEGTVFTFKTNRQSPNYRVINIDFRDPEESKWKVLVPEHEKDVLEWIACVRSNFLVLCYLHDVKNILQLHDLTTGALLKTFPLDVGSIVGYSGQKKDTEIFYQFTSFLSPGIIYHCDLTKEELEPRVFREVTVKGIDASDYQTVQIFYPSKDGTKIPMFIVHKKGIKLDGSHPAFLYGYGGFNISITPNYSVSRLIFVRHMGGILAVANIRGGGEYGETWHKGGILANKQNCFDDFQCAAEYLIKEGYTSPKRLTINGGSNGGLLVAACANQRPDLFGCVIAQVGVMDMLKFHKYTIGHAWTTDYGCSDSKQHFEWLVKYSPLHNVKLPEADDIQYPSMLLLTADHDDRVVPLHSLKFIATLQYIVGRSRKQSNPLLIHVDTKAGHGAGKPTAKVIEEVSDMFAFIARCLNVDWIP
Summary of the method: (§1)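 Confluent human glioblastoma (LN18, LN229, LNZ308), brain endothelial HCEC, or lung PO03 and skin PG98/5 fibroblasts extracted in PBS with 0.1% Triton X-100. Compound was diluted from methanol stock into water and preincubated 5-10 min at room temperature. Z-Gly-Pro-AMC was then added and read by fluorescence. Duplicate wells.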

[2] = biological target: T1, Prolyl endopeptidase (Homo sapiens); test: Inhibition of prolyl oligopeptidase in human brain derived endothelial cell extracts assessed as blockade of Z-Gly-Pro-AMC substrate hydrolysis at 100 uM by fluorimetric assay; format: cell-free; summary of the method: as §1
[3] = biological target: T1, Prolyl endopeptidase (Homo sapiens); test: Inhibition of prolyl oligopeptidase in human fibroblast extracts assessed as blockade of Z-Gly-Pro-AMC substrate hydrolysis at 100 uM by fluorimetric assay; summary of the method: as §1
[4] = biological target: Dipeptidyl peptidase 4 (Homo sapiens) (UniProt P27487); test: Inhibition of DPP4 in human astrocyte derived cell extracts assessed as blockade of Gly-Pro-AMC substrate hydrolysis at 100 uM by fluorimetric assay
Summary of the method: (§2)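 Confluent human cells (glioblastoma LN18, LN229, LNZ308; brain endothelial HCEC; lung PO03 or skin PG98/5 fibroblasts) grown in DMEM with 4.5 g/L glucose and 10% FCS, then lysed in PBS (pH 7.2-7.4) containing 0.1% Triton X-100. Compound was diluted from methanol stock into water and preincubated 5-10 min at room temperature. Gly-Pro-AMC was then added. Duplicate wells.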

[5] = biological target: Dipeptidyl peptidase 4 (Homo sapiens) (UniProt P27487); test: Inhibition of DPP4 in human brain derived endothelial cell extracts assessed as blockade of Gly-Pro-AMC substrate hydrolysis at 100 uM by fluorimetric assay; format: cell-free; summary of the method: as §2
[6] = biological target: Dipeptidyl peptidase 4 (Homo sapiens) (UniProt P27487); test: Inhibition of DPP4 in human fibroblast extracts assessed as blockade of Gly-Pro-AMC substrate hydrolysis at 100 uM by fluorimetric assay; summary of the method: as §2
[7] = biological target: T1, Prolyl endopeptidase (Homo sapiens); test: Inhibition of prolyl oligopeptidase in intact human astrocyte derived cells assessed as blockade of Z-Gly-Pro-AMC substrate hydrolysis at 100 uM by fluorimetric assay
Summary of the method: (§3)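 Intact confluent human glioblastoma (LN18, LN229, LNZ308), brain endothelial HCEC, or lung PO03 and skin PG98/5 fibroblast monolayers in PBS (pH 7.2-7.4), cells grown beforehand in DMEM with 10% FCS. Compound was diluted from methanol stock into water and preincubated 5-10 min at room temperature. Z-Gly-Pro-AMC was then added and read fluorimetrically. Duplicate wells.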

[8] = biological target: T1, Prolyl endopeptidase (Homo sapiens); test: Inhibition of prolyl oligopeptidase in intact human brain derived endothelial cells assessed as blockade of Z-Gly-Pro-AMC substrate hydrolysis at 100 uM by fluorimetric assay; format: cell-based; settings: Endothelial cell; summary of the method: as §3
[9] = biological target: T1, Prolyl endopeptidase (Homo sapiens); test: Inhibition of prolyl oligopeptidase in intact human fibroblasts assessed as blockade of Z-Gly-Pro-AMC substrate hydrolysis at 100 uM by fluorimetric assay; summary of the method: as §3
[10] = biological target: Dipeptidyl peptidase 4 (Homo sapiens) (UniProt P27487); test: Inhibition of DPP4 in intact human astrocyte derived cells assessed as blockade of Gly-Pro-AMC substrate hydrolysis at 100 uM by fluorimetric assay
Summary of the method: (§4)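 Confluent intact human glioblastoma (LN18, LN229, LNZ308), brain endothelial HCEC, or lung PO03 and skin PG98/5 fibroblast monolayers kept in PBS (pH 7.2-7.4) without detergent. Compound was diluted from methanol stock into water and preincubated 5-10 min at room temperature. Gly-Pro-AMC was then added and hydrolysis read by fluorescence. Duplicate wells.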

[11] = biological target: Dipeptidyl peptidase 4 (Homo sapiens) (UniProt P27487); test: Inhibition of DPP4 in intact human brain derived endothelial cells assessed as blockade of Gly-Pro-AMC substrate hydrolysis at 100 uM by fluorimetric assay; format: cell-based; settings: Endothelial cell; summary of the method: as §4
[12] = biological target: Dipeptidyl peptidase 4 (Homo sapiens) (UniProt P27487); test: Inhibition of DPP4 in intact human fibroblasts assessed as blockade of Gly-Pro-AMC substrate hydrolysis at 100 uM by fluorimetric assay; summary of the method: as §4

Sequence of Dipeptidyl peptidase 4 (Homo sapiens) (P27487 whole entry, looked up): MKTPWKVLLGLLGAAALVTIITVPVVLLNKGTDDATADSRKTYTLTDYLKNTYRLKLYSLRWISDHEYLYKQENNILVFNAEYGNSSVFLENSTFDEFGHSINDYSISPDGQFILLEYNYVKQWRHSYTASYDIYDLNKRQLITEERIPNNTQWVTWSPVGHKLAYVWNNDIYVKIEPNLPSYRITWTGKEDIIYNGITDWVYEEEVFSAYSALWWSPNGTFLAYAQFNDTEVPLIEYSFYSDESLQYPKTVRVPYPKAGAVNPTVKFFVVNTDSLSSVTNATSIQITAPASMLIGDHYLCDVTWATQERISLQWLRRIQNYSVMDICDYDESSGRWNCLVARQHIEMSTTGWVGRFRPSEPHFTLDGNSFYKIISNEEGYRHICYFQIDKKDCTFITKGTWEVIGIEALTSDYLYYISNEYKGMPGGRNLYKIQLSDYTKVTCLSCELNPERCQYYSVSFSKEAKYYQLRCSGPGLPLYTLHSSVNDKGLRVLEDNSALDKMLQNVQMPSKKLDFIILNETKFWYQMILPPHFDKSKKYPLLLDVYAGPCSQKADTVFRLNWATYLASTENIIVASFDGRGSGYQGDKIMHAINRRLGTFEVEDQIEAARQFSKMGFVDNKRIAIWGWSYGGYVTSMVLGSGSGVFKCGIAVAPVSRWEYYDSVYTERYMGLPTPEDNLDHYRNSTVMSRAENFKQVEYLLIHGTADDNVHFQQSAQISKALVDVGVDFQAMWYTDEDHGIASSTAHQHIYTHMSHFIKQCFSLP

Compound | inhibition [1] | inhibition [2] | inhibition [3] | inhibition [4] | inhibition [5] | inhibition [6] | inhibition [7] | inhibition [8] | inhibition [9] | inhibition [10] | inhibition [11] | inhibition [12]
C[C@H]1O[C@H]2C[C@@H](NC(=O)OCc3ccccc3)C(=O)N2[C@@H]1C#N | 10% | 10% | inactive | inactive | inactive | inactive | inactive | 10% | inactive | inactive | inactive | inactive
N#C[C@@H]1CCCN1C(=O)OCc1ccccc1 | inactive | 10% | inactive | inactive | inactive | inactive | inactive | inactive | 10% | inactive | inactive | inactive
CC(C)(C)OC(=O)N1CCC[C@H]1C#N | inactive | inactive | inactive | inactive | inactive | inactive | inactive | inactive | inactive | inactive | inactive | inactive
C[C@H]1O[C@H]2C[C@H](NC(=O)OCc3ccccc3)C(=O)N2[C@@H]1C#N | 10% | 10% | inactive | inactive | inactive | inactive | inactive | 10% | inactive | inactive | inactive | inactive
N#C[C@@H]1CO[C@H]2C[C@H](NC(=O)OCc3ccccc3)C(=O)N12 | inactive | inactive | 10% | inactive | inactive | inactive | inactive | inactive | 10% | inactive | inactive | inactive

Continued, values first:

inhibition [1] | inhibition [2] | inhibition [3] | inhibition [4] | inhibition [5] | inhibition [6] | inhibition [7] | inhibition [8] | inhibition [9] | inhibition [10] | inhibition [11] | inhibition [12] | Compound
10% | inactive | 10% | inactive | inactive | inactive | inactive | inactive | 10% | inactive | inactive | inactive | COC(=O)[C@@H]1CS[C@H]2C[C@H](NC(=O)OCc3ccccc3)C(=O)N21
> 50% | > 50% | > 50% | inactive | inactive | inactive | > 50% | 10% | > 50% | inactive | inactive | inactive | N#C[C@@H]1CS[C@H]2CC[C@H](NC(=O)OCc3ccccc3)C(=O)N12
10% | > 50% | 10% | inactive | inactive | inactive | inactive | 10% | 10% | inactive | inactive | inactive | N#C[C@@H]1CS[C@H]2C[C@H](NC(=O)OCc3ccccc3)C(=O)N12
inactive | inactive | 10% | inactive | inactive | inactive | inactive | inactive | 10% | inactive | inactive | inactive | COC(=O)[C@@H]1CS[C@H]2C[C@@H](NC(=O)OCc3ccccc3)C(=O)N21
